Screening data from PubChem.
M5 PAM – positive allosteric modulators of human muscarinic M5 receptor; 360,000 tested, 0.3% active; P08912; CHO-K1 hM5, Fluo-8 calcium, ACh EC20 PAM; 0% = ACh EC20, 100% = ACh EC100; AID 624038; activation, % at 3 µM;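 active means activation above the run cutoff, the mean activation of all test compounds plus 3 SD, cut at about 18% in these data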
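system = human M5 receptor in CHO-K1 cells | compound = one concentration, 3 µM final (nominal) | schedule = Post-acetylcholine fluorescence recording 140 s | signal = Fluo-8 calcium dye fluorescence, kinetic read | benchmarks = low control EC20 acetylcholine (0%), high control EC100 acetylcholine (100%) | repeats = singlicate, one well per test compound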
M4 antag – antagonists of human muscarinic M4 receptor (CHRM4); P08173; CHO-hM4 cells, ACh EC80, Fluo-8 calcium fluorescence; inhibition, % at 3 µM; 360,000 tested, 0.73% active;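 active means inhibition above its plate's cutoff, the mean inhibition of sample wells plus 3 SD, cut at about 27% in these data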;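 further: 0% = acetylcholine EC80 with DMSO and 100% = DMSO without agonist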
Target sequence (P08173 whole entry, looked up): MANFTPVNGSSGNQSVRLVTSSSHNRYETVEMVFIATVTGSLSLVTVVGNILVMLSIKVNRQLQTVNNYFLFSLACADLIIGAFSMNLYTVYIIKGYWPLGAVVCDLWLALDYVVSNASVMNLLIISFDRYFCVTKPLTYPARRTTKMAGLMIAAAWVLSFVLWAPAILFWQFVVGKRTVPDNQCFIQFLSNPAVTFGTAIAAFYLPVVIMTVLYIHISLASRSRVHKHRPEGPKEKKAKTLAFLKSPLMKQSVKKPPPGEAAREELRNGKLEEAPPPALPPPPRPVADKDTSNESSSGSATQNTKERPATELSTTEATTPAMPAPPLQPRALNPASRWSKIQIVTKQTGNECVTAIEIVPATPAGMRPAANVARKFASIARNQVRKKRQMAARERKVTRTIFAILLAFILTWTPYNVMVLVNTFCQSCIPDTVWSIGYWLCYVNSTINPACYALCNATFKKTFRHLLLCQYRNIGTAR
M5 ag – CHRM5 agonism in calcium assay. CHO-K1 hM5 cells, Fluo-8 calcium fluorescence; 0% DMSO wells, 100% maximal acetylcholine response. 360,000 tested, 0.19% active. activation, % at 3 µM;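 active means activation above the run's mean over test compounds plus 3 SD, cut at about 23% in these data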;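 further: signal is peak over basal fluorescence ratio across the kinetic read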
CHRM5 antagonist – CHRM5 antagonism in calcium assay | AID 624040 | inhibition, % at 3 µM | CHO-hM5 cells, Fluo-8 calcium fluorescence, ACh EC80 | 360,000 tested, 0.59% active;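 active means inhibition above a per-plate cutoff, the mean of that plate's test compounds plus 3 SD, cut at about 27% in these data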;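 further: 0% = acetylcholine EC80 with DMSO and 100% = DMSO without agonist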
CHRM4 agonist – agonists of human muscarinic M4 receptor (CHRM4). P08173. CHO-K1 hM4/Gqi5, Fluo-8 calcium fluorescence; vehicle 0%, full acetylcholine response 100%. activation, % at 3 µM. 360,000 tested, 0.14% active;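 active means activation above the run mean over all test wells plus 3 SD, cut at about 32% in these data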;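 further: peak over basal fluorescence ratio per well then scaled between controls; 0% = DMSO wells and 100% = acetylcholine at EC100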
CHRM4 PAM – potentiates acetylcholine response at human M4 receptor | 360,000 tested, 0.4% active | CHO-K1 hM4/Gqi5, Fluo-8 calcium fluorescence, ACh EC20; 0% = ACh EC20, 100% = maximal ACh | P08173 | activation, % at 3 µM;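 active means activation above its plate's cutoff, the mean activation of sample wells plus 3 SD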
Starred values were filed as active, the others as inactive. Most compounds without a hit are left out; they make up all but 1.8% or so of the library.

SMILES	M5 PAM	M4 antag	M5 ag	CHRM5 antagonist	CHRM4 agonist	CHRM4 PAM
CC1CCCCC1n1c(-c2cccnc2)n[nH]c1=S (centres undefined)	3.2	-10.3	-14.7	-6.0	1.3	6.6
Cc1cc(O)c(C(C)C)cc1N=Cc1ccc(N(C)C)cc1	4.8	-10.5	-2.3	11.5	0.3	6.6
OCCN1CCN(CC/C=C2/c3ccccc3Sc3ccc(Cl)cc32)CC1	-10.3	8.8	1.9	13.7	5.2	-10.9
COc1cccc(C2=NOC(C(=O)N3CCOCC3)C2)c1 (centres undefined)	-3.1	9.4	0.0	9.9	0.9	29.5*
CCOC(=O)CC1=Nc2ccccc2NC(=O)C1	-0.9	26.7*	-6.8	5.3	2.8	-3.6
CCOC(=O)CS(=O)(=O)CC(=O)Nc1ccc([N+](=O)[O-])cc1OC	19.7*	-8.2	2.7	-4.8	1.1	9.7
CCN1C(=NCc2ccco2)N[C@@H](c2cccc(C(F)(F)F)c2)C(C(=O)OC)=C1C	-6.3	27.1*	-3.0	20.0	3.3	2.3
CCCCOC(=O)/C(=C\c1ccc([N+](=O)[O-])o1)NC(=O)c1ccccc1	-0.9	28.6*	-5.8	4.0	1.9	-6.7
CC(C(=O)NCC1(c2ccccc2)CCCC1)N1CCOCC1 (centres undefined)	1.1	22.5	-1.7	1.4	0.0	-14.3
O=C1CCCC2=C1C(c1cccc(O)c1)C1=C(N2)c2ccccc2C1=O (centres undefined)	18.2*	-2.5	4.6	-9.6	0.1	-8.2
CCOc1ccc(CCNS(=O)(=O)c2c(C)nc3sccn3c2=O)cc1OCC	-1.5	-5.7	0.8	-3.4	1.1	9.3
O=C(Nc1csc([N+](=O)[O-])c1)Nc1ccccc1Cl	-35.4	28.6*	-0.5	45.1*	25.4	-27.1
CCN(CC)CCNC(=O)c1ccc2c(=O)n(C3CCCC3)c(=S)[nH]c2c1	-3.0	26.9*	-8.1	1.3	2.1	-27.3
CCCc1c(-c2cccc(Br)c2)ncn1Cc1cccc(-c2ccccc2)c1	-13.1	6.4	0.2	13.4	3.4	-14.4
CCCCCC[n+]1ccccc1/C=C/c1ccc(N(C)C)cc1	-21.4	49.4*	42.5*	63.5*	32.5*	-17.1
c1ccc(CNc2nc(NCCOc3ccccc3)c3sccc3n2)cc1	-20.8	53.9*	21.4	35.4*	57.8*	-15.6
CO[C@@]1(NC(=O)C2SC(=C(C(N)=O)C(=O)O)S2)C(=O)N2C(C(=O)O)=C(CSc3nnnn3C)CS[C@@H]21 (some centres undefined)	-0.9	43.2*	0.9	-0.6	0.9	-6.5
Cc1cc(C)nc(NS(=O)(=O)c2ccc(NC(=O)c3cccc(N4C(=O)CCC4=O)c3)cc2)n1	7.8	6.2	2.7	20.1	2.1	24.5*
COc1ccc(CC(=O)Nc2cccc(S(=O)(=O)N3CCCCCC3)c2)cc1OC	-19.4	10.6	9.2	32.2*	14.2	-11.1
Cc1ccc(S(=O)(=O)c2ccc(C)cc2)cc1	-0.3	13.0	-5.0	-2.2	-1.8	-8.1
COc1cc(Cl)ccc1OCc1cc(C(=O)N2CCCCCC2)no1	-2.8	-22.5	-6.0	10.4	3.0	-0.1
O=C(NNc1ccccc1Br)C(O)(c1cccc(C(F)(F)F)c1)c1cccc(C(F)(F)F)c1	-17.7	10.7	-4.1	29.4*	3.8	-16.5
CC1=CN2C(c3cccc([N+](=O)[O-])c3)=NON(c3ccc(C)cn3)C2C=C1 (centres undefined)	3.2	10.9	3.2	-4.1	1.1	-4.0
CC(C)(C)Nc1nc(Nc2ccc([N+](=O)[O-])cc2)nc(NC(C)(C)C)n1	-1.2	20.2	2.8	22.6	5.6	15.4*
Cc1nn(-c2ccccc2)c(Cl)c1CN(C(=O)CCl)c1ccc(Cl)cc1	-16.8	41.7*	-5.6	24.3	-2.0	-33.3
SMILES	M5 PAM	M4 antag	M5 ag	CHRM5 antagonist	CHRM4 agonist	CHRM4 PAM
CCN1CCN(c2ccc(NC(=O)c3cccc(S(=O)(=O)N4CCCC4)c3)cc2)CC1	-34.1	26.2	-10.2	49.6*	1.4	-11.0
Cn1c(SCC(N)=O)nnc1C1CCN(S(=O)(=O)c2ccccc2C(F)(F)F)CC1	6.9	-5.8	-3.5	2.1	0.6	5.4
COc1ccc(N(C)S(=O)(=O)c2ccc(Cl)c(C(=O)NCC(C)(C)N3CCOCC3)c2)cc1	-22.4	-7.4	4.4	9.2	17.3	-4.8
C/C(=N\NC(=O)Nc1ccccc1)c1ccc2ccccc2c1	-7.2	-10.3	-4.0	33.8*	1.1	8.2
Cc1ccc(C)c(NC(=S)N(C)CCc2ccccn2)c1	10.2	-5.0	-3.2	-5.0	1.3	17.9*
CSCCC(C(=O)NC(C)(C)C)n1c(-c2ccc(C)cc2)nc2ccccc21 (centres undefined)	6.2	-11.3	-1.8	-14.9	0.2	-2.1
Cc1cc(OCC(=O)NCCc2ccc(Cl)cc2)c2c(C)cc(=O)oc2c1	19.0*	-14.6	-0.6	-12.8	0.3	11.1
Cc1[nH]c2ccccc2c1C(=O)CSc1nc2ccccc2c(=O)n1CCCN1CCOCC1	-19.6	26.7*	4.3	19.7	25.4	-13.7
O=S(=O)(c1ccc(F)cc1)N1CCN(C(=S)NCC2CCCO2)CC1 (centres undefined)	5.5	-7.5	4.5	-1.4	1.7	7.7
COc1ccc(C(=O)Nc2ccc([N+](=O)[O-])cn2)c(OC)c1	19.6*	-0.6	-0.9	11.4	0.6	0.5
CCOc1ccccc1NC(=O)NC1CC2CCCC(C1)N2Cc1nnnn1CCc1ccccc1 (centres undefined)	-4.9	42.3*	-3.9	-8.5	-0.5	-10.7
COc1cc(S(=O)(=O)n2ccc(C)n2)c(C)cc1C	-0.5	3.6	-0.4	4.1	-0.6	-3.0
COc1ccccc1NC(=O)Cn1c(CCC(=O)O)ccc1-c1ccccc1	2.9	-2.0	-6.4	-7.3	0.4	-5.0
CCOc1ccccc1C(=O)N(C)Cc1cc2cc(OC)ccc2[nH]c1=O	-2.8	-3.8	-4.2	1.5	4.4	4.6
C[C@@]12C(=O)Nc3cc(Cl)ccc3C(=O)N1[C@H]1c3ccccc3OC[C@@H]1[C@@H]2c1ccccc1	-15.5	33.1*	-1.6	9.2	2.8	-17.4
COc1ccc(NC(=O)CN(C)C(=O)c2cccc(S(=O)(=O)N3CCN(c4ccc(F)cc4)CC3)c2)cc1	-22.5	15.4	2.4	30.3*	15.6	-0.3
COc1ccc(NC(=O)C2(C)Cc3c(-c4ccc(N(C)C)cc4)ccnc3O2)cn1 (centres undefined)	-3.2	-13.5	-2.7	6.0	-1.6	8.8
Cc1ccc(NC(=O)COc2cccc(-n3cnnn3)c2)cc1S(=O)(=O)N1CCOCC1	-20.6	-4.0	4.6	14.6	14.6	1.3
CCCCCc1ccc(OCCCC[n+]2ccccc2)c(CCCCC)c1	-14.7	12.6	-10.4	9.4	-0.8	-16.9
